# Assay results reported in ChEMBL document CHEMBL3286372, “Design, synthesis and structure-activity relationship of novel semi-synthetic flavonoids as antiproliferative agents” (2014).
# Tests used:
# Format in all cases: functional
# [1] = system: CCRF-CEM; test: Growth inhibition of human CCRF-CEM cells at 10 uM after 48 hrs by sulforhodamine B assay relative to control; details: read-out: GI
# Procedure, shortened: (§1)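 NCI-60 primary screen at a single dose of 10 µM with 48 h continuous exposure. Growth or viability read by sulforhodamine B protein staining and expressed as percent growth inhibition versus untreated cells.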
# [2] = system: RPMI-8226; test: Growth inhibition of human RPMI8226 cells at 10 uM after 48 hrs by sulforhodamine B assay relative to control; details: RPMI-8226, 48 h, read-out: GI
# Procedure, shortened: (§2)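 NCI-60 primary screen at a single 10 µM dose. Continuous 48 h exposure, with growth or viability estimated by sulforhodamine B protein staining. Reported as percent growth inhibition of treated cells relative to untreated growth.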
# [3] = system: SR; test: Growth inhibition of human SR cells at 10 uM after 48 hrs by sulforhodamine B assay relative to control; details: read-out: GI; procedure, shortened: as §2
# [4] = system: MCF7; test: Growth inhibition of human MCF7 cells at 10 uM after 48 hrs by sulforhodamine B assay relative to control; details: MCF7, 48 h, read-out: GI; procedure, shortened: as §1
# [5] = system: T47D; test: Growth inhibition of human T47D cells at 10 uM after 48 hrs by sulforhodamine B assay relative to control; details: read-out: GI; procedure, shortened: as §2
# [6] = system: NCI-H522; test: Growth inhibition of human NCI-H522 cells at 10 uM after 48 hrs by sulforhodamine B assay relative to control; details: NCI-H522, 48 h, read-out: GI; procedure, shortened: as §2
# [7] = Growth inhibition of human MOLT4 cells at 10 uM after 48 hrs by sulforhodamine B assay relative to control; details: MOLT-4, 48 h, read-out: GI; procedure, shortened: as §2
# [8] = system: HCT-116; test: Growth inhibition of human HCT116 cells at 10 uM after 48 hrs by sulforhodamine B assay relative to control; details: HCT-116, 48 h, read-out: GI; procedure, shortened: as §1
# [9] = Growth inhibition of human SF539 cells at 10 uM after 48 hrs by sulforhodamine B assay relative to control; details: SF-539, 48 h, read-out: GI; procedure, shortened: as §2
# [10] = system: CAKI-1; test: Growth inhibition of human CAKI-1 cells at 10 uM after 48 hrs by sulforhodamine B assay relative to control; details: CAKI-1, 48 h, read-out: GI; procedure, shortened: as §1
# [11] = system: HL-60(TB); test: Growth inhibition of human HL-60(TB) cells at 10 uM after 48 hrs by sulforhodamine B assay relative to control; details: HL-60, 48 h, read-out: GI
# Procedure, shortened: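 Single-dose primary screen at 10 µM across the NCI 60 panel, 48 h continuous exposure. Growth estimated by sulforhodamine B protein staining and reported as percentage growth inhibition relative to untreated control.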
# [12] = system: NCI-H23; test: Growth inhibition of human NCI-H23 cells at 10 uM after 48 hrs by sulforhodamine B assay relative to control; details: NCI-H23, 48 h, read-out: GI; procedure, shortened: as §2
# [13] = system: NCI-H460; test: Growth inhibition of human NCI-H460 cells at 10 uM after 48 hrs by sulforhodamine B assay relative to control; details: NCI-H460, 48 h, read-out: GI; procedure, shortened: as §2
# [14] = Growth inhibition of human HCT15 cells at 10 uM after 48 hrs by sulforhodamine B assay relative to control; details: HCT-15, 48 h, read-out: GI; procedure, shortened: as §1
# [15] = system: HT-29; test: Growth inhibition of human HT-29 cells at 10 uM after 48 hrs by sulforhodamine B assay relative to control; details: HT-29, 48 h, read-out: GI; procedure, shortened: as §1
# [16] = system: SW-620; test: Growth inhibition of human SW620 cells at 10 uM after 48 hrs by sulforhodamine B assay relative to control; details: SW-620, 48 h, read-out: GI; procedure, shortened: as §2
# [17] = Growth inhibition of human SF295 cells at 10 uM after 48 hrs by sulforhodamine B assay relative to control; details: SF-295, 48 h, read-out: GI; procedure, shortened: as §2
# [18] = system: U-251; test: Growth inhibition of human U251 cells at 10 uM after 48 hrs by sulforhodamine B assay relative to control; details: U-251, 48 h, read-out: GI
# Procedure, shortened: (§3)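 NCI-60 primary single-dose screen at 10 µM with continuous 48 h exposure. Cell viability/growth read by sulforhodamine B protein staining. Reported as percent growth inhibition relative to untreated cells.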
# [19] = Growth inhibition of human LOXIMVI cells at 10 uM after 48 hrs by sulforhodamine B assay relative to control; details: LOX IMVI, read-out: GI; procedure, shortened: as §1
# [20] = system: MDA-MB-435; test: Growth inhibition of human MDA-MB-435 cells at 10 uM after 48 hrs by sulforhodamine B assay relative to control; details: MDA-MB-435, 48 h, read-out: GI; procedure, shortened: as §1
# [21] = system: SK-MEL-2; test: Growth inhibition of human SK-MEL-2 cells at 10 uM after 48 hrs by sulforhodamine B assay relative to control; details: SK-MEL-2, 48 h, read-out: GI; procedure, shortened: as §2
# [22] = system: SK-MEL-5; test: Growth inhibition of human SK-MEL-5 cells at 10 uM after 48 hrs by sulforhodamine B assay relative to control; details: SK-MEL-5, 48 h, read-out: GI; procedure, shortened: as §2
# [23] = Growth inhibition of human OVCAR3 cells at 10 uM after 48 hrs by sulforhodamine B assay relative to control; details: OVCAR-3, 48 h, read-out: GI; procedure, shortened: as §2
# [24] = Growth inhibition of human OVCAR8 cells at 10 uM after 48 hrs by sulforhodamine B assay relative to control; details: OVCAR-8, 48 h, read-out: GI; procedure, shortened: as §2
# [25] = Growth inhibition of human NCI-ADR-RES cells at 10 uM after 48 hrs by sulforhodamine B assay relative to control; details: read-out: GI; procedure, shortened: as §2
# [26] = Growth inhibition of human RXF393 cells at 10 uM after 48 hrs by sulforhodamine B assay relative to control; details: RXF 393, 48 h, read-out: GI; procedure, shortened: as §2
# [27] = system: TK-10; test: Growth inhibition of human TK10 cells at 10 uM after 48 hrs by sulforhodamine B assay relative to control; details: TK-10, 48 h, read-out: GI; procedure, shortened: as §3
# [28] = system: PC-3; test: Growth inhibition of human PC3 cells at 10 uM after 48 hrs by sulforhodamine B assay relative to control; details: PC-3, 48 h, read-out: GI; procedure, shortened: as §2
# [29] = Growth inhibition of human BT549 cells at 10 uM after 48 hrs by sulforhodamine B assay relative to control; details: BT-549, 48 h, read-out: GI; procedure, shortened: as §1
# [30] = system: MDA-MB-468; test: Growth inhibition of human MDA-MB-468 cells at 10 uM after 48 hrs by sulforhodamine B assay relative to control; details: MDA-MB-468, 48 h, read-out: GI; procedure, shortened: as §2
# [31] = Growth inhibition of human UO31 cells at 10 uM after 48 hrs by sulforhodamine B assay relative to control; details: UO-31, 48 h, read-out: GI; procedure, shortened: as §3
# [32] = Growth inhibition of human HOP92 cells at 10 uM after 48 hrs by sulforhodamine B assay relative to control; details: HOP-92, 48 h, read-out: GI; procedure, shortened: as §1
# [33] = Growth inhibition of human OVCAR4 cells at 10 uM after 48 hrs by sulforhodamine B assay relative to control; details: OVCAR-4, 48 h, read-out: GI; procedure, shortened: as §2
# [34] = system: Malme-3M; test: Growth inhibition of human MALME-3M cells at 10 uM after 48 hrs by sulforhodamine B assay relative to control; details: read-out: GI; procedure, shortened: as §1
# [35] = Growth inhibition of human UACC257 cells at 10 uM after 48 hrs by sulforhodamine B assay relative to control; details: UACC-257, 48 h, read-out: GI; procedure, shortened: as §3
# [36] = system: K562; test: Growth inhibition of human K562 cells at 10 uM after 48 hrs by sulforhodamine B assay relative to control; details: K562, 48 h, read-out: GI; procedure, shortened: as §1
# [37] = system: IGROV-1; test: Growth inhibition of human IGROV1 cells at 10 uM after 48 hrs by sulforhodamine B assay relative to control; details: IGROV-1, 48 h, read-out: GI; procedure, shortened: as §1
# [38] = system: 786-0; test: Growth inhibition of human 786-0 cells at 10 uM after 48 hrs by sulforhodamine B assay relative to control; details: 786-0, 48 h, read-out: GI; procedure, shortened: as §1
SMILES,inhibition of growth at 10 µM [1],inhibition of growth at 10 µM [2],inhibition of growth at 10 µM [3],inhibition of growth at 10 µM [4],inhibition of growth at 10 µM [5],inhibition of growth at 10 µM [6],inhibition of growth at 10 µM [7],inhibition of growth at 10 µM [8],inhibition of growth at 10 µM [10],inhibition of growth at 10 µM [11],inhibition of growth at 10 µM [16],inhibition of growth at 10 µM [17],inhibition of growth at 10 µM [18],inhibition of growth at 10 µM [19],inhibition of growth at 10 µM [20],inhibition of growth at 10 µM [21],inhibition of growth at 10 µM [23],inhibition of growth at 10 µM [25],inhibition of growth at 10 µM [28],inhibition of growth at 10 µM [30],also measured
COc1c(C(=O)/C=C/c2ccc(Cl)cc2)c(O)cc2occc12,60%,66%,63%,64%,67%,,,,,,,,,,,,,,,,
COc1ccc(/C=C/c2cc(=O)c3c(OC)c4ccoc4c(Br)c3o2)cc1,,,,,,62%,,,,,,,,,,,,,,,
COc1ccc(/C=C2\Oc3c(c(OC)c4ccoc4c3Br)C2=O)cc1,,71%,60%,60%,,,67%,62%,61%,,,,,,,,,,,,inhibition of growth at 10 µM [9]: 60%
COc1c2c(c(Br)c3occc13)O/C(=C\c1ccccc1)C2=O,79%,94%,79%,84%,,62%,85%,77%,87%,64%,60%,65%,73%,65%,74%,88%,86%,79%,66%,93%,inhibition of growth at 10 µM [12]: 78%; inhibition of growth at 10 µM [13]: 83%; inhibition of growth at 10 µM [14]: 60%; inhibition of growth at 10 µM [15]: 72%; inhibition of growth at 10 µM [9]: 75%; inhibition of growth at 10 µM [22]: 67%; inhibition of growth at 10 µM [24]: 70%; inhibition of growth at 10 µM [26]: 93%; inhibition of growth at 10 µM [27]: 61%; inhibition of growth at 10 µM [29]: 66%
COc1ccc(-c2cc(=O)c3c(OC)c4ccoc4cc3o2)cc1,,,,,,,,,,,,60%,62%,,,,,,,,inhibition of growth at 10 µM [31]: 62%
COc1ccc(/C=C/c2oc3c(OC)c4occc4c(OC)c3c(=O)c2CN2CCOCC2)cc1,87%,61%,,,,,66%,,,,,,,,,,,,,,inhibition of growth at 10 µM [22]: 84%
C=CCOc1cc2oc(-c3ccc(OC)cc3)cc(=O)c2c(OC)c1C=O,,,,,,,,,,,,,,,,,,,,,inhibition of growth at 10 µM [32]: 66%
COc1c2ccoc2c(Br)c2oc(-c3ccc(Cl)cc3)cc(=O)c12,,,,,,,,,,,,,,,,,,,,,inhibition of growth at 10 µM [33]: 72%
COc1c2c(c(Br)c3occc13)O/C(=C\c1ccc(Cl)cc1)C2=O,79%,91%,82%,79%,60%,64%,85%,83%,80%,74%,63%,67%,62%,65%,82%,84%,67%,61%,69%,80%,inhibition of growth at 10 µM [15]: 63%; inhibition of growth at 10 µM [34]: 65%; inhibition of growth at 10 µM [35]: 61%; inhibition of growth at 10 µM [26]: 78%
C=CCOc1cc2oc(-c3ccc(Cl)cc3)cc(=O)c2c(OC)c1C=O,,96%,,85%,72%,93%,,89%,,75%,69%,,68%,99%,73%,75%,81%,78%,76%,91%,inhibition of growth at 10 µM [36]: 76%; inhibition of growth at 10 µM [32]: 97%; inhibition of growth at 10 µM [12]: 61%; inhibition of growth at 10 µM [13]: 61%; inhibition of growth at 10 µM [37]: 62%; inhibition of growth at 10 µM [24]: 66%; inhibition of growth at 10 µM [38]: 65%; inhibition of growth at 10 µM [27]: 73%; inhibition of growth at 10 µM [31]: 74%
